Experimental data collected from several papers.
Lines come from different studies, so protocols differ.
Cell line: RPMI-8226
Effect on: cell growth or viability

Structure (SMILES)	assay	setting	quantity	result
COc1ccc(C(=O)Nc2cccc(-c3nc(NC(P(=O)(O)O)P(=O)(O)O)c4ccsc4n3)c2)cc1F	MTS	72 h	EC50	460 nM
N[C@@H]1CCCN(c2c(/C=C3\SC(=O)NC3=O)cccc2-c2ccccc2)C1	thymidine uptake	–	GI50	2630 nM
Cc1cc(C)n(C(=S)[S][Au][PH](CCCCCC[PH]([Au][S]C(=S)n2nc(C)cc2C)(c2ccccc2)c2ccccc2)(c2ccccc2)c2ccccc2)n1	–	–	GI50	140 nM
COc1cc(Nc2nccc(-c3cnn4nc(OC)ccc34)n2)cc(C(F)(F)F)c1	ATP luminescence	–	IC50	220 nM
CCC[C@H](Nc1nc(-c2ccc(NC(=O)NCC)c(OC)c2)ncc1C)c1cccnc1	fluorescence	72 h	IC50	18.3 nM
CC(C)C[C@H](NC(=O)[C@H](Cc1ccccc1)NC(=O)c1cnccn1)B(O)O	ATP luminescence	–	IC50	3.5 nM
CC[C@]1(O)C[C@H]2CN(CCc3c([nH]c4ccccc34)[C@@](C(=O)OC)(c3cc4c(cc3OC)N(C=O)[C@H]3[C@@](O)(C(=O)OC)[C@H](OC(C)=O)[C@]5(CC)C=CCN6CC[C@]43[C@@H]65)C2)C1	fluorescence	72 h	IC50	17.9 nM
COc1cccc(Oc2ccccc2NC(=O)CNC(=O)c2cccc3ccccc23)c1	SRB	48 h	GI50	955 nM
COc1ccc(C(=O)/C=C/c2c(F)cccc2Cl)cc1S(N)(=O)=O	SRB	10 µM	inhibition	110%
O=C(Nc1cccc(-c2nc(NC(P(=O)(O)O)P(=O)(O)O)c3ccsc3n2)c1)c1ccc(C(F)(F)F)cc1	MTS	72 h	EC50	710 nM
COc1ccc(C(=O)/C=C/c2ccc(Cl)c(Cl)c2)cc1S(N)(=O)=O	SRB	10 µM	inhibition	107%
C=CC(=O)N1CCC[C@@H](n2nc(-c3ccc(Oc4ccccc4)cc3)c3c(N)ncnc32)C1	–	48 h	GI50	> 10000 nM
CC(C)C[C@H](NC(=O)[C@H](Cc1ccccc1)NC(=O)c1cnccn1)B(O)O	ATP luminescence	–	EC50	3.9 nM
